Reference: ChEMBL document CHEMBL1133680, “Benzo[c]quinolizin-3-ones: a novel class of potent and selective nonsteroidal inhibitors of human steroid 5alpha-reductase 1” (J Med Chem, 2000)
pIC50, pKi: −log10 of the molar value.

Legend:
[1] = biological target: T1, 3-oxo-5-alpha-steroid 4-dehydrogenase 1 (Homo sapiens, UniProt P18405); assay: Inhibition of recombinant Steroid 5-alpha-reductase type I expressed in CHO cells; format: cell-based
T1 sequence (P18405 whole entry): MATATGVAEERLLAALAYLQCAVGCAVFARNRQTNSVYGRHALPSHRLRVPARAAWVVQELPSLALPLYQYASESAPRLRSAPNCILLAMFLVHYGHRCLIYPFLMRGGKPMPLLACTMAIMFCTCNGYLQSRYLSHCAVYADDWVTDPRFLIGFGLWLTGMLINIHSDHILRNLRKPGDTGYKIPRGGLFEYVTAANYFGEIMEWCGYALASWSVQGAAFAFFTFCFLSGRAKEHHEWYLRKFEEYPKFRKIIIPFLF

[2] = biological target: T1, 3-oxo-5-alpha-steroid 4-dehydrogenase 1; assay: Inhibitory activity against Steroid 5-alpha-reductase type I in human scalp homogenates; format: tissue-based
Method in brief: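 Native 5αR-1 assayed in total human scalp homogenate with testosterone at micromolar level. 10 nM finasteride was included to suppress the co-active 5αR-2, and the value is reported as IC50.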

[3] = biological target: T1, 3-oxo-5-alpha-steroid 4-dehydrogenase 1; assay: Inhibition constant against recombinant Steroid 5-alpha-reductase type I expressed in CHO cells; format: cell-based
[4] = biological target: T2, 3-oxo-5-alpha-steroid 4-dehydrogenase 2 (Homo sapiens) (UniProt P31213); assay: Inhibitory activity against steroid 5-alpha-reductase type 2 in human prostate homogenates at 10 uM; format: tissue-based; conditions: Prostate gland
T2 sequence (whole entry): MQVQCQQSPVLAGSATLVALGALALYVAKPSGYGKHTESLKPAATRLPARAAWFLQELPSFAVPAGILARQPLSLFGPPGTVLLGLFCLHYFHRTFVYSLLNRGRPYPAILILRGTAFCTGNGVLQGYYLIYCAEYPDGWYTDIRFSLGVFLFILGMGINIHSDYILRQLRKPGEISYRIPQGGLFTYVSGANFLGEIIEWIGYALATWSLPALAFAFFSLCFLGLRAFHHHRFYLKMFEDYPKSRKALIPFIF
Method in brief: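 Native 5αR-2 assayed in total human prostate homogenate with 50 nM testosterone, a level below the 5αR-1 Km so only type 2 is active. Percent inhibition was measured at 10 µM inhibitor.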

[5] = biological target: T1, 3-oxo-5-alpha-steroid 4-dehydrogenase 1; assay: Inhibition of recombinant steroid 5-alpha-reductase type I expressed in CHO cells; format: cell-based
[6] = biological target: T1, 3-oxo-5-alpha-steroid 4-dehydrogenase 1; assay: Inhibitory activity against recombinant Steroid 5-alpha-reductase type I expressed in CHO cells; format: cell-based
[7] = biological target: T3, 3-oxo-5-alpha-steroid 4-dehydrogenase 2 (Homo sapiens, UniProt P31213); assay: Inhibitory activity against steroid 5-alpha-reductase type 2 in human prostate homogenates; format: tissue-based, Prostate gland
T3 sequence (P31213 whole entry): T2 sequence (whole entry)
Method in brief: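 Native 5αR-2 in total human prostate homogenate, with 50 nM testosterone so that only type 2 is active (Km 0.2 µM vs 1.7 µM for type 1). Inhibition measured at 10 µM or as IC50. Finasteride and LY191704 used as selectivity controls.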

Row | SMILES | pIC50 [1] | pIC50 [5] | other results
1 | CC1C(=O)C=CN2c3ccccc3CCC12 (configuration not stated) | 5.37 | – | –
2 | Cc1ccc2c(c1)CCC1C(C)C(=O)C=CN21 (configuration not stated) | 6.51 | – | –
3 | CC1=C2CCc3cc(Cl)ccc3N2CCC1=O | – | 8.12 | pIC50 [2]: 7.39; pKi [3]: 8.57; inhibition [4]: 20%
4 | CC1=C2CCc3ccccc3N2CCC1=O | – | 6.73 | –
5 | C[C@@H]1CC2CC(=O)C=CN2c2ccc(Cl)cc21 (some centres not stated) | – | 6.73 | –
6 | Cc1c2n(ccc1=O)-c1ccccc1CC2 | 5.85 | – | –
7 | O=C1C=CN2c3ccc(Cl)cc3CCC2C1 (configuration not stated) | – | 6.34 | –
8 | CC1C(=O)C=CN2c3ccc(Cl)cc3CCC12 (configuration not stated) | – | 6.85 | –
9 | C[C@H]1Cc2cc(Cl)ccc2N2C=CC(=O)CC12 (some centres not stated) | – | 5.04 | –
10 | CC1Cc2cc(Cl)ccc2-n2ccc(=O)cc21 (configuration not stated) | 5.73 | – | –
11 | CN1C(=O)CC[C@@H]2c3ccc(Cl)cc3CC[C@H]21 [BEXLOSTERIDE] | – | – | pIC50 [2]: 8.64; inhibition [4]: 19%
12 | C[C@@H]1C(=O)C=CN2c3ccccc3CCC12 (some centres not stated) | – | 5.57 | –
13 | CC(C)(C)NC(=O)[C@H]1CC[C@H]2[C@@H]3CC[C@H]4NC(=O)C=C[C@]4(C)[C@H]3CC[C@]12C [FINASTERIDE] | – | – | pKi [6]: 6.44; pIC50 [7]: 8.66

More lines, main results first:

Row | pIC50 [1] | pIC50 [5] | SMILES | other results
14 | – | 6.42 | Cc1ccc2c(c1)CCC1=CC(=O)CCN12 | –
15 | 7.84 | – | CC1CC2=CC(=O)CCN2c2ccc(Cl)cc21 (configuration not stated) | –
16 | 7.80 | – | CC1=C2CC(C)c3cc(C)ccc3N2CCC1=O (configuration not stated) | –
17 | 7.81 | – | CC1=C2C(C)Cc3cc(Cl)ccc3N2CCC1=O (configuration not stated) | –
18 | – | 6.46 | CC1Cc2cc(Cl)ccc2N2CCC(=O)C=C12 (configuration not stated) | –
19 | – | 7.70 | CC1=C2CCc3cc(C)ccc3N2CCC1=O | pIC50 [2]: 7.39; pKi [3]: 8.24; inhibition [4]: 20%
20 | 8.07 | – | CC1=C2CC(C)c3cc(Cl)ccc3N2CCC1=O (configuration not stated) | –
21 | – | 6.75 | Cc1ccc2c(c1)CCC1CC(=O)C=CN21 (configuration not stated) | –
22 | 6.69 | – | CC1CC(=O)C=C2CCc3cc(Cl)ccc3N21 (configuration not stated) | –
23 | – | 6.86 | Cc1ccc2c(c1)CCC1[C@H](C)C(=O)C=CN21 (some centres not stated) | –
24 | 7.84 | – | Cc1ccc2c(c1)C(C)CC1=CC(=O)CCN12 (configuration not stated) | –
